GPR7 antagonist = GPR7 receptor antagonists, primary screen, cell-based, fluorescence, single concentration | GPR7-expressing cells, fluorescence antagonist assay | inhibition, % at 4.4 µM | Neuropeptides B/W receptor type 1 (Homo sapiens), P48145 | 290,000 compounds, 1.1% hits | AID 1861, 2009; in the data active = inhibition above about 16%, passing the limit was not always enough;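 also: cells stimulated with the agonist NPW; 0% = agonist with vehicle and 100% = vehicle without agonist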
Target sequence (P48145 whole entry, looked up): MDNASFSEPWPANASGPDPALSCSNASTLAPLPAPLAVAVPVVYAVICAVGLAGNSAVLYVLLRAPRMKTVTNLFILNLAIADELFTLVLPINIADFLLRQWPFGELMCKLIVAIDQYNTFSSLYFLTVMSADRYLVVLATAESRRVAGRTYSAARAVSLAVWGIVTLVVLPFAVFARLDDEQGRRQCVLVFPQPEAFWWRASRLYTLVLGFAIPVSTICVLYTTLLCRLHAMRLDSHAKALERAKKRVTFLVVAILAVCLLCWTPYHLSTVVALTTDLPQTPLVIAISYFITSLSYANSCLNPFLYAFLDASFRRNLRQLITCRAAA
CHO parental Ca = ATP-evoked calcium signal inhibitors, parental CHO, primary screen, counter-screen for OX1R antagonist project, cell-based, fluorescence, Fluo-8 calcium dye | inhibition, % at 5.6 µM | parental CHO-K1, ATP-induced calcium, Fluo-8 fluorescence | AID 463079, 2010 | 330,000 compounds, 0.63% hits;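 active = inhibition above that plate's mean sample inhibition plus 3 SD, cut at about 26% in these data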;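 also: 0% = ATP-challenged DMSO wells and 100% = DMSO wells without ATP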
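Assay system – parental CHO cells · Reagent – ATP stimulus · Detection – intracellular calcium via Fluo-8 no-wash fluorescent dye · Evaluation – percent inhibition of ATP-evoked calcium rise, normalized to controls · Controls – ATP wells versus no-ATP DMSO wells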
OX1R antag-1 = antagonists of human orexin 1 receptor (OX1R); OX1R-expressing cells, FRET antagonist read-out; Orexin/Hypocretin receptor type 1 (Homo sapiens), O43613; inhibition, % at 6.6 µM; 330,000 compounds, 1.8% hits; in the data active = inhibition mostly above about 38%, no sharp cut-off; inactive = mostly below about 40%;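 also: 0% = agonist challenge alone and 100% = reference antagonist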
GalR3 antag = GalR3 antagonists in HEK293 cells, primary screen, cell-based, fluorescence readout; HEK293 GalR3-CNG cAMP membrane potential fluorescence; galR3 body fused to GalR1 C-terminus; inhibition, % at 3 µM; 360,000 compounds, 0.44% hits; AID 651719, 2012;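 active = inhibition above the screen-wide average plus 3 SD, cut at about 13% in these data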;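 also: forskolin and galanin both at EC90 stimulate the cells; cAMP rise reported by CNG channel membrane potential dye signal; 0% = forskolin plus galanin with DMSO and 100% = forskolin alone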
Target sequence (O60755 1-299 limits assumed): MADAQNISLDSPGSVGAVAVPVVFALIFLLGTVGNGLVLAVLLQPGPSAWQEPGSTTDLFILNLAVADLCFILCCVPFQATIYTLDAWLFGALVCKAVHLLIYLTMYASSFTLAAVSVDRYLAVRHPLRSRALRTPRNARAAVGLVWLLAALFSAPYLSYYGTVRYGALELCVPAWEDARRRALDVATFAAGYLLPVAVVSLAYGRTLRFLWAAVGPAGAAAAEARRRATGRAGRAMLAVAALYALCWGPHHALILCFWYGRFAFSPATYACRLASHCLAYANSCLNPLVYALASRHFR
OX1R antag-2 = OX1R (HCRTR1) antagonists, primary screen, fluorescence, CHO/OX1R cells, Fluo-8 calcium, orexin A | Orexin/Hypocretin receptor type 1 (Homo sapiens), O43613 | Fluo-8 calcium fluorescence | inhibition, % at 5 µM | 330,000 compounds, 0.43% hits;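 active = inhibition above its plate's threshold, mean inhibition of all tested compounds on the plate plus 3 SD, cut at about 37% in these data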;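 also: 0% = orexin A challenge wells and 100% = SB-334867-A antagonist wells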
The depositor's hits bear a star; / = no result given. Most compounds without a hit are left out; they make up all but 3.1% or so of the library.

SMILES	GPR7 antagonist	CHO parental Ca	OX1R antag-1	GalR3 antag	OX1R antag-2
Cc1cccc(NC(=S)NC(=O)CCc2ccccc2)c1C	-5.0	-22.9	15.9	0.2	-27.9
Cn1cc(CNCc2cn[nH]c2-c2ccc(F)cc2)c(-c2ccc3c(c2)OCCO3)n1	-1.0	-9.5	10.0	-6.3	-30.4
Cc1cc(C)cc(N(C(=O)Cc2cccs2)C(C(=O)NC2CCCC2)c2ccc(C)o2)c1 (centres undefined)	-1.9	-16.1	1.8	-6.5	-11.9
CC1C/C(=C/c2ccncc2)C(=O)/C(=C/c2ccncc2)C1 (centres undefined)	24.4*	13.5	32.6	-8.7	-5.9
COc1ccc(CCn2c(=N)c(C(=O)NC3CCCCC3)cc3c(=O)n4ccccc4nc32)cc1	6.8	-16.1	12.8	0.7	-25.2
N#C/C(=N\Nc1ccc(Cl)c(Cl)c1)C(=O)C1CC1	-3.1	25.3	49.5*	2.4	17.0
CCN(CC(=O)Nc1ccccc1C(F)(F)F)CC(=O)c1[nH]c(C)c(C(C)=O)c1C	/	/	/	5.8	/
N#Cc1nc(-c2ccc(OCc3ccccc3)cc2)oc1NCc1cccnc1	18.5	53.7*	61.5	-4.6	45.0*
COc1ccc(CN2C(=O)c3ccccc3C2c2nnnn2Cc2ccccc2)cc1OC (centres undefined)	/	/	/	-5.8	/
CCOC(=O)c1cc(-c2ccccc2)nn1CCC#N	-6.8	13.7	13.9	4.3	-4.6
Nc1nc2n(n1)C(c1ccc(F)cc1)CC(c1ccc(F)cc1)N2 (centres undefined)	-3.9	-4.2	7.7	-4.3	-9.2
N#C/C(=N\Nc1ccc(Cl)cc1)C(N)=S	11.1	17.6	49.5*	-7.0	20.8
CCOc1ccccc1NC(=O)CSc1nc2cccnc2n1C	1.5	-6.5	52.5*	-1.9	4.6
Oc1ccc2ccccc2c1C=NCc1ccccc1	-6.4	-6.5	52.3*	-3.8	-17.8
O=C(O)c1ccc(-n2c(/C=C/c3cccc([N+](=O)[O-])c3)nc3ccccc3c2=O)cc1	-8.9	2.2	8.8	-8.1	-22.2
Cc1cc(C)c(O)c(-c2cc(C(=O)Nc3ccc(S(=O)(=O)N4CCOCC4)cc3)[nH]n2)c1	-13.5	34.3*	24.0	1.0	40.1
C[C@@H]1C=CCCO[C@]12C(=O)N(Cc1ccc(Br)cc1)c1ccccc12	/	/	/	-2.9	/
CCOC(=O)c1cc2c(C)n(-c3ccc(C)cc3)c(C)c2ccc1=O	-10.4	-7.6	40.5*	-7.0	-12.7
CCCCOC(=O)c1ccc(NC(=O)c2ccccc2OC)cc1	-1.2	-5.8	47.3	-3.6	1.6
CC(=O)N1CCC(=NNc2ccc(S(N)(=O)=O)cc2[N+](=O)[O-])CC1	-7.9	1.6	51.3	-7.0	1.9
CCN(CCN(C)C)C(=O)c1ccc2c(c1NCCO)C(=O)c1ccccc1C2=O	1.0	-9.2	75.0*	-9.1	-8.4
FC(F)Oc1ccc(NC(=S)NCc2ccccc2)cc1Cl	12.6	34.0*	13.9	-4.4	9.2
COc1ccc(Cc2nc(-c3ccc(Br)cc3)no2)cc1	-1.1	-5.2	17.0	-2.9	-11.5
Cc1ccc2oc3c(SCc4nc5ccccc5[nH]4)nc(C)nc3c2c1	/	-23.6	58.0*	-0.3	-8.6
CSCCC(NC(=O)c1ccc([N+](=O)[O-])cc1Cl)C(=O)OC(C)C(=O)NCc1ccco1 (centres undefined)	/	-15.6	49.4*	-1.9	-22.8
SMILES	GPR7 antagonist	CHO parental Ca	OX1R antag-1	GalR3 antag	OX1R antag-2
N#Cc1c(-c2ccco2)cc(-c2ccccn2)nc1N	1.2	-15.3	73.5*	-2.0	4.1
COc1ccc(N2C[C@@]3(O)CC[C@@H](O)[C@@H](OC)[C@@H]3[C@@]2(C)[C@H](O)CC=C(C)C)cc1	/	/	/	-4.1	/
COC(=O)C1=C(C)N(C)C(=NCc2ccc3c(c2)OCO3)NC1c1ccc(Cl)cc1 (centres undefined)	/	/	/	-7.9	/
Cc1ccc(S(=O)(=O)N2CCCC2C(=O)Nc2nc3ccccc3s2)cc1 (centres undefined)	-13.6	-23.0	73.7*	/	0.8
CCOc1ccc(OCc2ccc(C(=O)NN=Cc3ccc[nH]3)cc2)cc1	/	-2.3	17.8	56.5*	-8.3
Cc1ccc(C2c3c(-c4ccccc4O)n[nH]c3C(=O)N2Cc2ccncc2)cc1 (centres undefined)	19.8*	-14.2	19.3	-4.4	-36.1
CNCC[C@H](Oc1cccc2ccccc12)c1cccs1	37.6*	-12.5	13.8	/	-9.5
CCN(C(=O)COC(=O)CCCN1C(=O)c2cccc3cccc(c23)C1=O)C1CCS(=O)(=O)C1 (centres undefined)	/	-8.7	52.8*	-3.5	-19.3
C[C@H]1CN([C@@H](C)CO)S(=O)(=O)c2ccc(Br)cc2O[C@@H]1CN(C)S(=O)(=O)c1ccccc1F	/	/	/	-6.2	/
CCOC(=O)c1cc2c(C)n(-c3ccc(OCC)cc3)c(C)c2ccc1=O	19.1	-13.0	26.1	-3.3	-32.3
COC(=O)C1=C(C)N(C)C(=NCc2ccc3c(c2)OCO3)NC1c1ccc(C(F)(F)F)cc1 (centres undefined)	/	/	/	-5.5	/
c1ccc(C[n+]2csc3ccccc32)cc1	12.1	29.1*	8.3	-6.3	0.8
CSc1cccc(NC(=O)CCCn2c(=O)c3cccn3c3cccnc32)c1	-17.6	-10.2	73.7*	-2.1	0.8
COc1ccc2[nH]c3c(NCc4ccco4)ncnc3c2c1	-8.2	-9.9	23.9	/	-17.1
O=[N+]([O-])c1ccc(Sc2nc3ccccc3[nH]2)c(Cl)c1	/	/	/	2.1	/
COc1cccc(C(=O)NNc2c3ccccc3nc3ccccc23)c1	-9.7	-7.3	41.7*	-3.9	-2.2
CCCCOc1ccc(C(=O)NC2CCCCN(C)C2=O)cc1 (centres undefined)	/	/	/	-2.9	/
CN(C)c1ccc(/C=C/c2nc3ccccc3c(=O)n2CCO)cc1	0.8	7.1	51.7*	-5.1	3.5
CCC1Nc2ccccc2-c2nnc(SC)nc2O1 (centres undefined)	-5.9	-13.1	54.6	-3.2	-4.1
Cc1c(C(=O)c2ccc([N+](=O)[O-])cc2)c(=O)n(C)c(=O)n1C	-13.0	-6.2	73.8*	-1.3	-8.9
O=C(NC(NC(=S)Nc1ccc(Cl)cc1Cl)C(Cl)(Cl)Cl)c1cccc([N+](=O)[O-])c1 (centres undefined)	27.4	40.9*	25.8	-9.6	42.2*
O=C(NCc1ccccc1)C(c1ccccc1)n1c(C2CC2)nc2ccccc21 (centres undefined)	/	/	/	-2.2	/
O=C(NCCN1CCOCC1)c1ccc(NS(=O)(=O)c2cccc([N+](=O)[O-])c2)cc1	/	-9.1	51.7*	-3.8	-8.4
COc1ccc(OCCCC(=O)OC(C)C(=O)Nc2cccc(C(C)=O)c2)cc1 (centres undefined)	15.8	17.0	64.2*	-2.0	-6.9
CC(=O)Oc1cccc(Nc2ncnc3ccccc23)c1	21.5	-8.2	7.5	-6.4	-10.5

Screening data as filed in PubChem BioAssay.
